Key:
Rattus norvegicus [1] = test: Antihypertensive activity expressed as change in mean arterial blood pressure (MABP) in spontaneously hypertensive rats (SHR), at 3-6h after 30 mg/kg oral administration; assay type: functional, Artery
Method in brief: (§1)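 Adult male SHR, catheter implanted in carotid artery or abdominal aorta under anesthesia at least 24 h before dosing. Baseline pressure recorded 1-1.5 h. Compound given orally at 30 mg/kg as solution or suspension in 0.5% Tween 80/distilled H2O (v/v) or other vehicle. MABP read at 0.5, 1, 1.5, 2, 3, 4, 5 and 6 h. Average percent change from predose calculated per period. Paired one-tailed t test, p < 0.05. n = 3-6 rats unless noted.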

Oryctolagus cuniculus = species on record: Oryctolagus cuniculus; test: Calcium channel-blocking activity by determined by ability to antagonize calcium-induced contractions of isolated rabbit aortic strips; assay type: functional; conditions: Aorta, read-out: pA2 (converted)
Method in brief: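 Rabbit aortic strips were bathed in turn in CaCl2-containing buffer, CaCl2-free buffer, then depolarizing (KCl) CaCl2-free buffer. Cumulative CaCl2 addition induced contractions, recorded with force-displacement transducers. Responses were compared without and with 1–100 nM test compound. pA2 was calculated by the Van Rossum method from at least three tissues.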

Rattus norvegicus [2] = test: Antihypertensive activity expressed as change in mean arterial blood pressure (MABP) in spontaneously hypertensive rats (SHR),at 0.5-2h after 30 mg/kg oral administration; assay type: functional, Artery; method in brief: as §1

SMILES | Change (Rattus norvegicus [1]) | Kb (Oryctolagus cuniculus) | Change (Rattus norvegicus [2])
O=S(=O)(CCCN1CCC(C(c2ccc(F)cc2)c2ccc(F)cc2)CC1)c1ccccc1 | 3% | 20 nM | 2%
COc1cc(C(C)=O)ccc1OCCCN1CCC(C(O)(c2ccc(F)cc2)c2ccc(F)cc2)CC1 | -9% | 10 nM | -5%
COc1cc(C(C)=O)ccc1OCCCN1CCC(C(c2ccc(Cl)cc2)c2ccc(Cl)cc2)CC1 | -9% | 2.51 nM | -3%
COc1cc(OCCCN2CCC(C(c3ccc(F)cc3)c3ccc(F)cc3)CC2)ccc1C(C)=O | -11% | 3.16 nM | -5%
COc1ccc(C(c2ccc(OC)cc2)C2CCN(CCCOc3ccc(C(C)=O)cc3OC)CC2)cc1 | 1% | 10 nM | 2%
COc1cc(C(C)=O)ccc1OCCCN1CCC(C(c2ccc(F)cc2F)c2ccc(F)cc2F)CC1 | -16% | 15.8 nM | -12%
Fc1ccc(C(c2ccc(F)cc2)C2CCN(CCCOc3ccccc3)CC2)cc1 | -2% | 1.58 nM | -1%
COc1cc(C(C)=O)ccc1OCCCN1CCC(=C(c2ccc(F)cc2)c2ccc(F)cc2)CC1 | -12% | 3.98 nM | -9%
NC(=O)c1ccc(OCCCN2CCC(C(c3ccc(F)cc3)c3ccc(F)cc3)CC2)cc1 | -8% | 31.6 nM | -3%
COc1ccccc1OCCCN1CCC(C(c2ccc(F)cc2)c2ccc(F)cc2)CC1 | -1% | 2.51 nM | -4%
COc1cc(C(C)=O)ccc1OCCCN1CCC(C(N)(c2ccc(F)cc2)c2ccc(F)cc2)CC1 | -10% | 31.6 nM | 1%
COC(=O)c1ccc(OCCCN2CCC(C(c3ccc(F)cc3)c3ccc(F)cc3)CC2)c(OC)c1 | -2% | 1.26 nM | -4%
CN(CCCN1CCC(C(c2ccc(F)cc2)c2ccc(F)cc2)CC1)c1ccccc1 | -6% | 2 nM | -3%
CC(=O)c1ccc(OCCCN2CCC(C(c3ccc(F)cc3)c3ccc(F)cc3)CC2)cc1 | 0% | 2.51 nM | -1%
Fc1ccc(C(c2ccc(F)cc2)C2CCN(CCCOc3cccc4ccccc34)CC2)cc1 | -7% | 5.01 nM | -6%
Fc1ccc(C(c2ccc(F)cc2)C2CCN(CCOc3cccc4ccccc34)CC2)cc1 | -27% | 12.6 nM | -19%
COc1cc(C(C)=O)ccc1OCCCN1CCCC(CC(C#N)(c2ccc(F)cc2)c2ccc(F)cc2)C1 (stereo unspecified) | -5% | 12.6 nM | 2%
Cc1cccc(C)c1NC(=O)CN1CCN(CCCC(c2ccc(F)cc2)c2ccc(F)cc2)CC1 [LIDOFLAZINE] | -9% | 31.6 nM | -9%
Fc1ccc(C(c2ccc(F)cc2)C2CCN(CCCSc3ccccc3)CC2)cc1 | -3% | 3.16 nM | -5%

SMILES | Change (Rattus norvegicus [1]) | Kb (Oryctolagus cuniculus) | Change (Rattus norvegicus [2])
COc1cc(C(C)=O)ccc1OCCCN1CCC(C(c2ccccc2)c2ccc(F)cc2)CC1 (stereo unspecified) | -12% | 6.31 nM | -8%
Nc1ccc(OCCCN2CCC(C(c3ccc(F)cc3)c3ccc(F)cc3)CC2)cc1 | -8% | 31.6 nM | -5%
CCc1ccc(OCCCN2CCC(C(c3ccc(F)cc3)c3ccc(F)cc3)CC2)c(OC)c1 | -7% | 2.51 nM | -9%
COc1cc(C(C)=O)ccc1OCCCN1CCC(C(c2ccc(C)cc2)c2ccc(C)cc2)CC1 | -2% | 15.8 nM | 3%
COc1cc(C(C)=O)ccc1OCCCN1CCC(C(C(N)=O)(c2ccc(F)cc2)c2ccc(F)cc2)CC1 | 5% | 25.1 nM | 3%
COc1cc(C(C)=O)ccc1OCCCN1CCC(C(c2cccc(F)c2)c2cccc(F)c2)CC1 | -9% | 3.16 nM | -11%
COc1cc(C(=O)O)ccc1OCCCN1CCC(C(c2ccc(F)cc2)c2ccc(F)cc2)CC1 | 0% | 79.4 nM | 9%
Fc1ccc(C(c2ccc(F)cc2)C2CCN(CCCCc3ccccc3)CC2)cc1 | -9% | 2.51 nM | -5%
COc1cc(C(C)=O)ccc1OCCCN1CCC(C(c2ccc(F)c(F)c2)c2ccc(F)c(F)c2)CC1 | -35% | 2.51 nM | -28%
COc1cc(C(C)=O)ccc1OCCCCCCN1CCC(C(c2ccc(F)cc2)c2ccc(F)cc2)CC1 | -22% | 6.31 nM | -10%
COc1cc(C(C)=O)ccc1OCCCN1CCC(C(c2ccc(F)cc2)c2ccc(F)cc2)CC1 | -22% | 1.58 nM | -15%
CC(C)(C)c1ccc(OCCCN2CCC(C(c3ccc(F)cc3)c3ccc(F)cc3)CC2)cc1 | -10% | 1 nM | -15%
COc1cc(C(C)=O)ccc1OCCCN1CCC(C(c2ccc(F)cc2)C2CCCCC2)CC1 (stereo unspecified) | -6% | 5.01 nM | 3%
CC(=O)Nc1ccc(OCCCN2CCC(C(c3ccc(F)cc3)c3ccc(F)cc3)CC2)cc1 | -12% | 12.6 nM | -12%
COc1cc(C(C)=O)ccc1OCCCN1CCCC(C(C#N)(c2ccc(F)cc2)c2ccc(F)cc2)C1 (stereo unspecified) | 9% | 7.94 nM | 5%
COc1ccc(CCN(C)CCCC(C#N)(c2ccc(OC)c(OC)c2)C(C)C)cc1OC (stereo unspecified) [VERAPAMIL] | -22% | 10 nM | -19%
COc1cc(C(C)=O)ccc1OCCCN1CCC(C(c2ccccc2)c2ccccc2)CC1 | -12% | 6.31 nM | -20%
COc1cc(C#N)ccc1OCCCN1CCC(C(c2ccc(F)cc2)c2ccc(F)cc2)CC1 | -9% | 2 nM | -3%
COc1cc(C(C)=O)ccc1OCCCN1CCC(C(O)(c2ccc(F)c(F)c2)c2ccc(F)c(F)c2)CC1 | -24% | 2.51 nM | -5%

SMILES | Change (Rattus norvegicus [1]) | Kb (Oryctolagus cuniculus) | Change (Rattus norvegicus [2])
COc1cc(C(C)=O)ccc1OCCCN1CCC(C(NC(C)=O)(c2ccc(F)cc2)c2ccc(F)cc2)CC1 | -7% | 63.1 nM | -3%
COc1cc(C(C)O)ccc1OCCCN1CCC(C(c2ccc(F)cc2)c2ccc(F)cc2)CC1 (stereo unspecified) | -9% | 10 nM | -14%
COc1ccc([C@@H]2Sc3ccccc3N(CCN(C)C)C(=O)[C@@H]2OC(C)=O)cc1 [DILTIAZEM] | -13% | 20 nM | -14%
COc1cc(C(C)=O)ccc1OCCCCN1CCC(C(c2ccc(F)cc2)c2ccc(F)cc2)CC1 | -21% | 2.51 nM | -16%
COc1ccc(OCCCN2CCC(C(c3ccc(F)cc3)c3ccc(F)cc3)CC2)cc1 | -3% | 2.51 nM | -2%
COC(=O)C1=C(C)NC(C)=C(C(=O)OC)C1c1ccccc1[N+](=O)[O-] [NIFEDIPINE] | -35% | 0.158 nM | -30%
COc1cc(C(C)=O)ccc1OCCN1CCC(C(c2ccc(F)cc2)c2ccc(F)cc2)CC1 | 0% | 6.31 nM | -4%
Fc1ccc(C(c2ccc(F)cc2)C2CCN(CCCOc3ccc4ccccc4c3)CC2)cc1 | -4% | 7.94 nM | -7%
COc1cc(C(C)=O)ccc1OCCCN1CCC(C(C#N)(c2ccc(F)cc2)c2ccc(F)cc2)C1 (stereo unspecified) | 1% | 6.31 nM | -2%
COc1cc(C(C)=O)ccc1OCCCN1CCC(Cc2ccc(F)cc2)CC1 | -4% | 20 nM | -7%
COc1cc(C(C)=O)ccc1OCCCN1CCC(C(c2ccc(F)cc2)c2ccc(F)c(F)c2)CC1 (stereo unspecified) | -30% | 1.26 nM | -27%
Fc1ccc(C(c2ccc(F)cc2)C2CCN(CCOc3ccc4ccccc4c3)CC2)cc1 | -30% | 3.98 nM | -16%
Fc1ccc(C(c2ccc(F)cc2)C2CCN(CCCOc3ccc(Cl)cc3)CC2)cc1 | -25% | 2 nM | -15%
Fc1ccc(C(c2ccc(F)cc2)C2CCN(CCCOc3ccc(Br)cc3)CC2)cc1 | -17% | 1.58 nM | -3%
COc1cc(C(C)=O)ccc1OCCCN1CCC(CC(c2ccc(F)cc2)c2ccc(F)cc2)CC1 | -10% | 3.16 nM | -13%
Fc1ccc(OCCCN2CCC(C(c3ccc(F)cc3)c3ccc(F)cc3)CC2)cc1 | -6% | 1.26 nM | -2%
N#Cc1ccc(OCCCN2CCC(C(c3ccc(F)cc3)c3ccc(F)cc3)CC2)cc1 | -11% | 5.01 nM | 8%
COc1cc(C(C)=O)ccc1OCCCCCN1CCC(C(c2ccc(F)cc2)c2ccc(F)cc2)CC1 | -13% | 3.16 nM | -5%
COc1cc(C(C)=O)ccc1OCCCN1CCC(C(C#N)(c2ccc(F)cc2)c2ccc(F)cc2)CC1 | -26% | 2 nM | -17%
